Test results: paper PMC9009525 (ACS synthetic biology, 2021)
Ends that are not written are not given here.

System: T7 Express LysY/I^q E. coli
Test: Induction test: growth
Type: cell-based, Escherichia coli
Conditions: 0.50 mM IPTG, LB with kan, 37 °C, OD600 over nine hours
Procedure, shortened: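 T7 Express LysY/Iq E. coli transformed with 80 ng pETh vector carrying oncocin or a negative control, each separately. After SOC recovery, cells were pelleted and resuspended in LB with 50 µg mL-1 kanamycin. This suspension seeded LB-kanamycin (1:100) containing 0 to 0.50 mM IPTG. Cultures were shaken at 250 rpm at 37 °C for nine hours, with OD600 read every 50 minutes.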

VDKPPYLPRPRPPRRIYNR-NH2 (C-terminus assumed) [oncocin]
growth of oncocin-expressing E. coli upon induction (in words): nearly complete growth inhibition
